Bioassay records (PubChem)
MBD2 inh: inhibitors of human MBD2 binding to methylated oligonucleotide; inhibition, % at 4.4 µM; TR-FRET; 370,000 tested, 0.31% active; AID 686964; in the data active means inhibition above about 13%
LEDGF integ inh: blocks HIV-1 LEDGF/p75-dependent DNA integration; TR-FRET IN-LEDGF/p75 DNA integration, Eu/Cy5; inhibition, % at 3.7 µM; 370,000 tested, 0.64% active;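 active means inhibition above the screen-wide mean plus 3 SD, cut at about 13% in these data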;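 further: signal is the Cy5 over europium emission ratio at 671 and 618 nm; 0% = plate median of compound wells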
UHRF1 binding: UHRF1 methyl-DNA binding inhibition. inhibition, % at 4.4 µM. 370,000 tested, 0.75% active. Q96T88. UHRF1 binding to methylated oligo, TR-FRET;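 further: UHRF1 SRA domain binding a hemimethylated CpG hairpin DNA probe; 0% = median of test compound wells and 100% = reference inhibitor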
CSN inh: inhibitors of human CSN-mediated cullin deneddylation; 360,000 tested, 0.38% active; inhibition, % at 12.5 µM; Purified CSN, SCF-Nedd8-OG deneddylation, fluorescence polarization; AID 651999; Q92905;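 active means pattern-corrected inhibition above about 35%, with an unprinted fluorescence ratio check between 0.5 and 1.5, limit read from the data, passing the limit was not always enough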;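 further: 0% = enzyme with substrate and 100% = substrate without enzyme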
Target sequence (Q92905 whole entry, looked up, one chain of several): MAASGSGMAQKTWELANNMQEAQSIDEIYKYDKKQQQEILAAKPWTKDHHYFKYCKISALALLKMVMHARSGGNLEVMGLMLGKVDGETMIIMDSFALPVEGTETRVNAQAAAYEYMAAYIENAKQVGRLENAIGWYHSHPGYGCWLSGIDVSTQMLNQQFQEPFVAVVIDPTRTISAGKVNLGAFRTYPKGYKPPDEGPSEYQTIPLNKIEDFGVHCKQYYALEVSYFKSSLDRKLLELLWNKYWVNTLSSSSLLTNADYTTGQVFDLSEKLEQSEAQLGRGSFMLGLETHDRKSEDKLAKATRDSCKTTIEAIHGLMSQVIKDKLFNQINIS
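Material: purified human Csn5 enzyme expressed in HEK293T cells / Medium: Tris buffer pH 7.5, NaCl, DTT, Tween-20, trehalose, ovalbumin / Compound dosing: 12.5 µM single point / Schedule: 90 min incubation of compound, enzyme and substrate at room temperature / Signal: fluorescence polarization of the substrate / Control set: no-enzyme wells high, enzyme-with-substrate wells low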
rCAG binder: binds r(CAG) RNA repeats | r(CAG) RNA repeat, TO-PRO-1 dye displacement fluorescence | inhibition, % at 3 µM | 370,000 tested, 1.3% active;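 active means inhibition above the plate cutoff, the mean of all test compounds on that plate plus 3 SD, cut at about 35% in these data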;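 further: 0% = DMSO alone and 100% = 100 µM mitoxantrone as full dye displacement; higher means more dye released from RNA so lower well fluorescence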
ATG4B inhibitor: blocks human ATG4B protease cleavage of LC3 substrate. Q9Y4P1. ATG4B cleavage of LC3-PLA2, NBD-HPC fluorescence, 1 h. inhibition, % at 8.33 µM. 340,000 tested, 0.51% active; in the data active means inhibition above about 40%
UHRF1 DNA bind: inhibits human UHRF1 binding to methylated oligonucleotide, MBD2 counter-screen | inhibition, % at 4.4 µM | shares compounds with MBD2 inh | 1,000 tested, 25% active | TR-FRET;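 further: UHRF1 SRA domain binding a labeled hemimethylated CpG hairpin DNA; 0% = vehicle only and 100% = reference inhibitor with vehicle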
MBD2 confirm: confirmation of human MBD2-DBD methylated oligonucleotide binding inhibitors; shares compounds with MBD2 inh; TR-FRET MBD2-DBD binding to methylated oligonucleotide; inhibition, % at 4.4 µM; 1,000 tested, 26% active; in the data active means inhibition above about 14%
* = called active by the depositor. Compounds with a hit are over-represented: about 3.1% of the library has one in this group of screens. Unless noted, no stated cut-off is given here; in the data, active means inhibition above about 21%; inactive means the rest.

Results for Cc1onc(-c2ccccc2Cl)c1C(=O)N1CCC(Cc2ccccc2)CC1 ?
MBD2 inh: 16*; LEDGF integ inh: 1; UHRF1 binding: 29*; CSN inh: 0; rCAG binder: -5; ATG4B inhibitor: -2; UHRF1 DNA bind: 8; MBD2 confirm: 2

What do the screens show for `[O-][n+]1cccc2c(Br)cc(Br)c(O)c21`?
MBD2 inh: -5; LEDGF integ inh: 5; UHRF1 binding: -7; CSN inh: 5; rCAG binder: 7; ATG4B inhibitor: -9

Results for CCCN(C(=O)c1cc2c(s1)CCC2)c1c(N)n(Cc2ccccc2)c(=O)[nH]c1=O ?
MBD2 inh: 13*; LEDGF integ inh: 4; UHRF1 binding: 11; CSN inh: 7; rCAG binder: 25; ATG4B inhibitor: 6; UHRF1 DNA bind: 14; MBD2 confirm: 18*

How did CC1=NN(c2ccc(F)cc2)C(=O)C1C(c1cccc(O)c1)c1c(C)[nH]n(-c2ccc(F)cc2)c1=O (stereo unspecified) do in these assays?
MBD2 inh: 19*; LEDGF integ inh: 39*; UHRF1 binding: 19; CSN inh: 5; rCAG binder: 31; ATG4B inhibitor: -1; UHRF1 DNA bind: 2; MBD2 confirm: -1

How did CC(C)(Oc1ccc(F)cc1)C(=O)OCC(=O)c1ccc(S(C)(=O)=O)cc1 do in these assays?
MBD2 inh: 36*; LEDGF integ inh: 2; UHRF1 binding: -1; CSN inh: -1; rCAG binder: 5; ATG4B inhibitor: 0; UHRF1 DNA bind: 6; MBD2 confirm: 2

How did CC(=O)OCCNc1cc(N2CCN(C)CC2)c2noc3c2c1C(=O)c1ccccc1-3 do in these assays?
MBD2 inh: 20*; LEDGF integ inh: -6; UHRF1 binding: 36*; CSN inh: -12; rCAG binder: 7; ATG4B inhibitor: -13; UHRF1 DNA bind: 25*; MBD2 confirm: 11

How did CC[N+](CC)(CC)CCCCOc1ccc2c(c1)C(=O)c1cc(OCCCC[N+](CC)(CC)CC)ccc1-2 do in these assays?
MBD2 inh: 21*; LEDGF integ inh: 1; UHRF1 binding: 31*; CSN inh: -1; rCAG binder: 6; ATG4B inhibitor: 2; UHRF1 DNA bind: 49*; MBD2 confirm: 32*

How did Cn1cc(CC(=O)Nc2ccc(Nc3cccnc3)cc2)c2ccccc21 do in these assays?
MBD2 inh: -2; LEDGF integ inh: -5; UHRF1 binding: 2; rCAG binder: 4

How did C=CCNC(=S)Nc1nc2c(cc1C(=O)OCC)COC(C)(C)C2 do in these assays?
MBD2 inh: -2; LEDGF integ inh: 0; UHRF1 binding: -1; CSN inh: 2; rCAG binder: 1; ATG4B inhibitor: 5

What do the screens show for `N=c1oc2cc(O)ccc2cc1C(=O)Nc1ccc(Cl)cc1`?
MBD2 inh: 14*; LEDGF integ inh: -1; UHRF1 binding: 3; CSN inh: 5; rCAG binder: 6; ATG4B inhibitor: -11; UHRF1 DNA bind: 7; MBD2 confirm: 4

How did C#CCNC(=O)C[C@@H]1C(=O)N(CC=C)/C2=C/CCCCC[C@]21C(=O)OCC do in these assays?
MBD2 inh: -6; LEDGF integ inh: 1; UHRF1 binding: 0; rCAG binder: 4

Results for c1ccc(-n2nc3c(ccc4cnnc43)[nH]2)cc1 ?
MBD2 inh: 15*; LEDGF integ inh: -1; UHRF1 binding: 19; CSN inh: -2; rCAG binder: 14; ATG4B inhibitor: -13; UHRF1 DNA bind: 4; MBD2 confirm: 4

Results for C=C(C)Cn1c(SCC(=O)N/N=C(\C)c2ccc([N+](=O)[O-])cc2)nnc1-c1ccc(Br)cc1 ?
MBD2 inh: 4; LEDGF integ inh: 5; UHRF1 binding: 3; rCAG binder: 5

How did Cc1cccc(C(=O)Nc2scc(-c3ccc(Br)cc3)c2C(=O)O)c1 do in these assays?
MBD2 inh: 1; LEDGF integ inh: 0; UHRF1 binding: 0; CSN inh: 1; rCAG binder: 6; ATG4B inhibitor: 37

Results for Cc1cc(C)n2c(Nc3ccc4c(c3)OCCO4)c(-c3cc4ccccc4o3)nc2n1 ?
MBD2 inh: -1; LEDGF integ inh: -2; UHRF1 binding: 3; CSN inh: 3; rCAG binder: 14

How did Cc1c(C)n(CCN(C)C)c2ccc(C(=O)OCCN(C)C)cc12 do in these assays?
MBD2 inh: 13*; LEDGF integ inh: 1; UHRF1 binding: 15; CSN inh: -2; rCAG binder: -9; ATG4B inhibitor: -4; UHRF1 DNA bind: 24*; MBD2 confirm: 11

How did COc1ccc(OC)c2nc3c(C(=O)NCCN(C)C)cccc3nc12 do in these assays?
MBD2 inh: 53*; LEDGF integ inh: 2; UHRF1 binding: 56*; CSN inh: -3; rCAG binder: 6; ATG4B inhibitor: 6; UHRF1 DNA bind: 71*; MBD2 confirm: 63*

How did COc1ccc(Br)c(C(=O)Nc2nc3ccccc3[nH]2)c1 do in these assays?
MBD2 inh: 36*; LEDGF integ inh: 7; UHRF1 binding: 2; CSN inh: -2; rCAG binder: -4; ATG4B inhibitor: -17; UHRF1 DNA bind: 10; MBD2 confirm: 2

How did C/C(CC(=O)Nc1ccc(Cl)c(C(F)(F)F)c1)=N\NC(=O)c1cccc(O)c1 do in these assays?
MBD2 inh: 6; LEDGF integ inh: 1; UHRF1 binding: -2; CSN inh: -2; rCAG binder: 4; ATG4B inhibitor: -6

What do the screens show for `CCc1nnc(NC(=O)CSc2nnc(CNC(=O)c3ccccc3)o2)s1`?
MBD2 inh: 22*; LEDGF integ inh: -1; UHRF1 binding: 1; CSN inh: -1; rCAG binder: 3; UHRF1 DNA bind: 9; MBD2 confirm: 4

What do the screens show for `COC(=O)c1cc(C(=O)OCC(=O)NC(=O)NCc2ccccc2)cc([N+](=O)[O-])c1`?
MBD2 inh: 17*; LEDGF integ inh: -1; UHRF1 binding: 19; CSN inh: -2; rCAG binder: 5; ATG4B inhibitor: -4; UHRF1 DNA bind: 4; MBD2 confirm: 2

What do the screens show for `O=C1N[C@@H](Cc2ccccc2)COC(=O)[C@@H](Cc2ccc(F)cc2)CC/C=C/C[C@H]1CC(=O)N(CCO)Cc1ccccc1`?
MBD2 inh: 15*; LEDGF integ inh: -1; UHRF1 binding: 0; CSN inh: 1; rCAG binder: -2; ATG4B inhibitor: -22; UHRF1 DNA bind: 5; MBD2 confirm: 6

How did Cc1cc(C)c(-c2csc(NC(=O)C3=COCCO3)n2)c(C)c1 do in these assays?
MBD2 inh: 4; LEDGF integ inh: -3; UHRF1 binding: 2; CSN inh: 3; rCAG binder: -1; ATG4B inhibitor: 6

Results for CC1(C(=O)NS(=O)(=O)c2cccc(F)c2)CCN1C(=O)CCc1ccc(Cl)cc1Cl (stereo unspecified) ?
MBD2 inh: -7; LEDGF integ inh: -4; UHRF1 binding: 0; CSN inh: -3; rCAG binder: 30
